Results from ChEMBL document CHEMBL4152188, “Design, synthesis and biological evaluation of C(4) substituted monobactams as antibacterial agents against multidrug-resistant Gram-negative bacteria” (Eur J Med Chem, 2018).

Assays:
Type in all cases: functional
Pseudomonas aeruginosa [1] = test: Antibacterial activity against IMP-4 producing Pseudomonas aeruginosa isolate 209471 after 18 hrs by CLSI broth microdilution method; conditions: isolate 209471, 18 h
Klebsiella pneumoniae [2] = test: Selectivity index, ratio of MIC for against KPC-2 producing Klebsiella pneumoniae isolate 209735 to MIC for against KPC-2 producing Klebsiella pneumoniae isolate 209735 in presence of BPL
Klebsiella pneumoniae [3] = test: Selectivity index, ratio of MIC for against KPC-2 producing Klebsiella pneumoniae isolate 212232 to MIC for against KPC-2 producing Klebsiella pneumoniae isolate 212232 in presence of BPL
Pseudomonas aeruginosa [4] = test: Antibacterial activity against IMP-4 producing Pseudomonas aeruginosa isolate 212886 after 18 hrs in presence of BPL by CLSI broth microdilution method; conditions: isolate 212886, 18 h
How it was run: (§1)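 CLSI broth microdilution against clinical isolates (ESBL E. coli, KPC-2 MDR K. pneumoniae, IMP-4 MDR P. aeruginosa; five per species). Iron limitation: Mueller-Hinton broth supplemented with 16 mg/liter 2,2'-bipyridyl to complex iron and induce iron uptake systems. Read-out: MIC.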

Pseudomonas aeruginosa [5] = test: Selectivity index, ratio of MIC for against IMP-4 producing Pseudomonas aeruginosa isolate 212886 to MIC for against IMP-4 producing Pseudomonas aeruginosa isolate 212886 in presence of BPL
Escherichia coli [6] = test: Antibacterial activity against extended-spectrum beta-lactamase producing Escherichia coli isolate 209285 after 18 hrs by CLSI broth microdilution method; conditions: isolate 209285, 18 h
Klebsiella pneumoniae [7] = test: Antibacterial activity against KPC-2 producing Klebsiella pneumoniae isolate 212232 after 18 hrs by CLSI broth microdilution method; conditions: isolate 212232, 18 h
Pseudomonas aeruginosa [8] = test: Antibacterial activity against IMP-4 producing Pseudomonas aeruginosa isolate 209321 after 18 hrs in presence of BPL by CLSI broth microdilution method; conditions: isolate 209321, 18 h; how it was run: as §1
Klebsiella pneumoniae [9] = test: Antibacterial activity against KPC-2 producing Klebsiella pneumoniae isolate 209632 after 18 hrs in presence of BPL by CLSI broth microdilution method; conditions: isolate 209632, 18 h; how it was run: as §1
Escherichia coli [10] = test: Selectivity index, ratio of MIC for against extended-spectrum beta-lactamase producing Escherichia coli isolate 208687 to MIC for extended-spectrum beta-lactamase producing Escherichia coli isolate 208687 in presence of BPL
Klebsiella pneumoniae [11] = test: Antibacterial activity against KPC-2 producing Klebsiella pneumoniae isolate 212423 after 18 hrs by CLSI broth microdilution method; conditions: isolate 212423, 18 h
Escherichia coli [12] = test: Antibacterial activity against extended-spectrum beta-lactamase producing Escherichia coli isolate 209285 after 18 hrs in presence of BPL by CLSI broth microdilution method; conditions: isolate 209285, 18 h; how it was run: as §1
Pseudomonas aeruginosa [13] = test: Antibacterial activity against IMP-4 producing Pseudomonas aeruginosa isolate 208247 after 18 hrs in presence of BPL by CLSI broth microdilution method; conditions: isolate 208247, 18 h; how it was run: as §1
Escherichia coli [14] = test: Selectivity index, ratio of MIC for against extended-spectrum beta-lactamase producing Escherichia coli isolate 106342 to MIC for extended-spectrum beta-lactamase producing Escherichia coli isolate 106342 in presence of BPL
Pseudomonas aeruginosa [15] = test: Antibacterial activity against IMP-4 producing Pseudomonas aeruginosa isolate 207272 after 18 hrs in presence of BPL by CLSI broth microdilution method; conditions: isolate 207272, 18 h; how it was run: as §1
Klebsiella pneumoniae [16] = test: Selectivity index, ratio of MIC for against KPC-2 producing Klebsiella pneumoniae isolate 209632 to MIC for against KPC-2 producing Klebsiella pneumoniae isolate 209632 in presence of BPL
Escherichia coli [17] = test: Antibacterial activity against extended-spectrum beta-lactamase producing Escherichia coli isolate 208687 after 18 hrs by CLSI broth microdilution method; conditions: isolate 208687, 18 h
Klebsiella pneumoniae [18] = test: Antibacterial activity against KPC-2 producing Klebsiella pneumoniae isolate 209735 after 18 hrs by CLSI broth microdilution method; conditions: isolate 209735, 18 h
Pseudomonas aeruginosa [19] = test: Selectivity index, ratio of MIC for against IMP-4 producing Pseudomonas aeruginosa isolate 207272 to MIC for against IMP-4 producing Pseudomonas aeruginosa isolate 207272 in presence of BPL
Pseudomonas aeruginosa [20] = test: Antibacterial activity against IMP-4 producing Pseudomonas aeruginosa isolate 209471 after 18 hrs in presence of BPL by CLSI broth microdilution method; conditions: isolate 209471, 18 h; how it was run: as §1
Escherichia coli [21] = test: Selectivity index, ratio of MIC for against extended-spectrum beta-lactamase producing Escherichia coli isolate 209285 to MIC for extended-spectrum beta-lactamase producing Escherichia coli isolate 209285 in presence of BPL
Klebsiella pneumoniae [22] = test: Antibacterial activity against KPC-2 producing Klebsiella pneumoniae isolate 212232 after 18 hrs in presence of BPL by CLSI broth microdilution method; conditions: isolate 212232, 18 h; how it was run: as §1
Pseudomonas aeruginosa [23] = test: Selectivity index, ratio of MIC for against IMP-4 producing Pseudomonas aeruginosa isolate 208247 to MIC for against IMP-4 producing Pseudomonas aeruginosa isolate 208247 in presence of BPL
Klebsiella pneumoniae [24] = test: Antibacterial activity against KPC-2 producing Klebsiella pneumoniae isolate 209632 after 18 hrs by CLSI broth microdilution method; conditions: isolate 209632, 18 h
Pseudomonas aeruginosa [25] = test: Antibacterial activity against IMP-4 producing Pseudomonas aeruginosa isolate 208247 after 18 hrs by CLSI broth microdilution method; conditions: isolate 208247, 18 h
Escherichia coli [26] = test: Antibacterial activity against extended-spectrum beta-lactamase producing Escherichia coli isolate 212648 after 18 hrs in presence of BPL by CLSI broth microdilution method; conditions: isolate 212648, 18 h; how it was run: as §1
Escherichia coli [27] = test: Antibacterial activity against extended-spectrum beta-lactamase producing Escherichia coli isolate 208687 after 18 hrs in presence of BPL by CLSI broth microdilution method; conditions: isolate 208687, 18 h; how it was run: as §1
Klebsiella pneumoniae [28] = test: Antibacterial activity against KPC-2 producing Klebsiella pneumoniae isolate 212229 after 18 hrs in presence of BPL by CLSI broth microdilution method; conditions: isolate 212229, 18 h; how it was run: as §1
Escherichia coli [29] = test: Antibacterial activity against extended-spectrum beta-lactamase producing Escherichia coli isolate 106342 after 18 hrs in presence of BPL by CLSI broth microdilution method; conditions: isolate 106342, 18 h; how it was run: as §1
Pseudomonas aeruginosa [30] = test: Antibacterial activity against IMP-4 producing Pseudomonas aeruginosa isolate 212886 after 18 hrs by CLSI broth microdilution method; conditions: isolate 212886, 18 h
Klebsiella pneumoniae [31] = test: Antibacterial activity against KPC-2 producing Klebsiella pneumoniae isolate 212229 after 18 hrs by CLSI broth microdilution method; conditions: isolate 212229, 18 h
Pseudomonas aeruginosa [32] = test: Antibacterial activity against IMP-4 producing Pseudomonas aeruginosa isolate 209321 after 18 hrs by CLSI broth microdilution method; conditions: isolate 209321, 18 h
Pseudomonas aeruginosa [33] = test: Antibacterial activity against IMP-4 producing Pseudomonas aeruginosa isolate 207272 after 18 hrs by CLSI broth microdilution method; conditions: isolate 207272, 18 h
Escherichia coli [34] = test: Antibacterial activity against Escherichia coli isolate 210737 after 18 hrs by CLSI broth microdilution method; conditions: isolate 210737, 18 h
Escherichia coli [35] = test: Antibacterial activity against extended-spectrum beta-lactamase producing Escherichia coli isolate 212648 after 18 hrs by CLSI broth microdilution method; conditions: isolate 212648, 18 h
Pseudomonas aeruginosa [36] = test: Selectivity index, ratio of MIC for against IMP-4 producing Pseudomonas aeruginosa isolate 209471 to MIC for against IMP-4 producing Pseudomonas aeruginosa isolate 209471 in presence of BPL
Escherichia coli [37] = test: Selectivity index, ratio of MIC for against Escherichia coli isolate 210737 to MIC for Escherichia coli isolate 210737 in presence of BPL
Escherichia coli [38] = test: Selectivity index, ratio of MIC for against extended-spectrum beta-lactamase producing Escherichia coli isolate 212648 to MIC for extended-spectrum beta-lactamase producing Escherichia coli isolate 212648 in presence of BPL
Klebsiella pneumoniae [39] = test: Selectivity index, ratio of MIC for against KPC-2 producing Klebsiella pneumoniae isolate 212423 to MIC for against KPC-2 producing Klebsiella pneumoniae isolate 212423 in presence of BPL
Escherichia coli [40] = test: Antibacterial activity against Escherichia coli isolate 210737 after 18 hrs in presence of BPL by CLSI broth microdilution method; conditions: isolate 210737, 18 h; how it was run: as §1
Klebsiella pneumoniae [41] = test: Selectivity index, ratio of MIC for against KPC-2 producing Klebsiella pneumoniae isolate 212229 to MIC for against KPC-2 producing Klebsiella pneumoniae isolate 212229 in presence of BPL
Escherichia coli [42] = test: Antibacterial activity against extended-spectrum beta-lactamase producing Escherichia coli isolate 106342 after 18 hrs by CLSI broth microdilution method; conditions: isolate 106342, 18 h
Klebsiella pneumoniae [43] = test: Antibacterial activity against KPC-2 producing Klebsiella pneumoniae isolate 209735 after 18 hrs in presence of BPL by CLSI broth microdilution method; conditions: isolate 209735, 18 h; how it was run: as §1
Klebsiella pneumoniae [44] = test: Antibacterial activity against KPC-2 producing Klebsiella pneumoniae isolate 212423 after 18 hrs in presence of BPL by CLSI broth microdilution method; conditions: isolate 212423, 18 h; how it was run: as §1
Pseudomonas aeruginosa [45] = test: Selectivity index, ratio of MIC for against IMP-4 producing Pseudomonas aeruginosa isolate 209321 to MIC for against IMP-4 producing Pseudomonas aeruginosa isolate 209321 in presence of BPL

CC(C)C(O/N=C(\C(=O)N[C@@H]1C(=O)N(S(=O)(=O)O)[C@@H]1CSc1nc(=O)c(O)nn1C)c1csc(N)n1)c1cc(=O)c(O)cn1O (stereo not given in full)
0.25 µg/mL: MIC (Klebsiella pneumoniae [22])
32 µg/mL: MIC (Pseudomonas aeruginosa [4])
2: Selectivity Index (Klebsiella pneumoniae [2]) | Selectivity Index (Escherichia coli [14]) | Selectivity Index (Klebsiella pneumoniae [16]) | Selectivity Index (Escherichia coli [37]) | Selectivity Index (Klebsiella pneumoniae [39])
> 64 µg/mL: MIC (Pseudomonas aeruginosa [8]) | MIC (Pseudomonas aeruginosa [30]) | MIC (Pseudomonas aeruginosa [32])
>2: Selectivity Index (Pseudomonas aeruginosa [5])
4: Selectivity Index (Escherichia coli [10]) | Selectivity Index (Escherichia coli [38]) | Selectivity Index (Klebsiella pneumoniae [41])
2 µg/mL: MIC (Klebsiella pneumoniae [7]) | MIC (Klebsiella pneumoniae [24]) | MIC (Escherichia coli [29]) | MIC (Escherichia coli [34]) | MIC (Klebsiella pneumoniae [43]) | MIC (Klebsiella pneumoniae [44])
4 µg/mL: MIC (Escherichia coli [6]) | MIC (Klebsiella pneumoniae [11]) | MIC (Escherichia coli [12]) | MIC (Escherichia coli [17]) | MIC (Klebsiella pneumoniae [18]) | MIC (Klebsiella pneumoniae [31]) | MIC (Escherichia coli [35]) | MIC (Escherichia coli [42])
8: Selectivity Index (Klebsiella pneumoniae [3])
64 µg/mL: MIC (Pseudomonas aeruginosa [1]) | MIC (Pseudomonas aeruginosa [13]) | MIC (Pseudomonas aeruginosa [15]) | MIC (Pseudomonas aeruginosa [20]) | MIC (Pseudomonas aeruginosa [25]) | MIC (Pseudomonas aeruginosa [33])
1 µg/mL: MIC (Klebsiella pneumoniae [9]) | MIC (Escherichia coli [26]) | MIC (Escherichia coli [27]) | MIC (Klebsiella pneumoniae [28]) | MIC (Escherichia coli [40])
1: Selectivity Index (Pseudomonas aeruginosa [19]) | Selectivity Index (Escherichia coli [21]) | Selectivity Index (Pseudomonas aeruginosa [23]) | Selectivity Index (Pseudomonas aeruginosa [36])

C=CC1[C@H](NC(=O)/C(=N\OC(c2cc(=O)c(O)cn2O)C(C)C)c2csc(N)n2)C(=O)N1S(=O)(=O)O (stereo not given in full)
64 µg/mL: MIC (Pseudomonas aeruginosa [8]) | MIC (Escherichia coli [17]) | MIC (Escherichia coli [29]) | MIC (Pseudomonas aeruginosa [32]) | MIC (Escherichia coli [42])
1: Selectivity Index (Escherichia coli [14]) | Selectivity Index (Pseudomonas aeruginosa [45])
2 µg/mL: MIC (Escherichia coli [27])
> 64 µg/mL: MIC (Pseudomonas aeruginosa [1]) | MIC (Pseudomonas aeruginosa [4]) | MIC (Escherichia coli [6]) | MIC (Klebsiella pneumoniae [7]) | MIC (Klebsiella pneumoniae [9]) | MIC (Klebsiella pneumoniae [11]) | MIC (Escherichia coli [12]) | MIC (Pseudomonas aeruginosa [13]) | MIC (Pseudomonas aeruginosa [15]) | MIC (Klebsiella pneumoniae [18]) | MIC (Pseudomonas aeruginosa [20]) | MIC (Klebsiella pneumoniae [22]) | MIC (Klebsiella pneumoniae [24]) | MIC (Pseudomonas aeruginosa [25]) | MIC (Escherichia coli [26]) | MIC (Klebsiella pneumoniae [28]) | MIC (Pseudomonas aeruginosa [30]) | MIC (Klebsiella pneumoniae [31]) | MIC (Pseudomonas aeruginosa [33]) | MIC (Escherichia coli [34]) | MIC (Escherichia coli [35]) | MIC (Escherichia coli [40]) | MIC (Klebsiella pneumoniae [43]) | MIC (Klebsiella pneumoniae [44])
32: Selectivity Index (Escherichia coli [10])
1 - 32: Selectivity Index (Escherichia coli [21]) | Selectivity Index (Escherichia coli [37]) | Selectivity Index (Escherichia coli [38])
